For orientation: inhibition means the change of the read-out against control, counted positive when it falls.

Consider three molecules from ChEMBL document CHEMBL5653631, “A Potent and Selective ULK1 Inhibitor Suppresses Autophagy and Sensitizes Cancer Cells to Nutrient Stress” (iScience, 2018).

In assay [1] the target is T1, Serine/threonine-protein kinase 3 (Homo sapiens) (UniProt Q13188).
T1 sequence (whole entry): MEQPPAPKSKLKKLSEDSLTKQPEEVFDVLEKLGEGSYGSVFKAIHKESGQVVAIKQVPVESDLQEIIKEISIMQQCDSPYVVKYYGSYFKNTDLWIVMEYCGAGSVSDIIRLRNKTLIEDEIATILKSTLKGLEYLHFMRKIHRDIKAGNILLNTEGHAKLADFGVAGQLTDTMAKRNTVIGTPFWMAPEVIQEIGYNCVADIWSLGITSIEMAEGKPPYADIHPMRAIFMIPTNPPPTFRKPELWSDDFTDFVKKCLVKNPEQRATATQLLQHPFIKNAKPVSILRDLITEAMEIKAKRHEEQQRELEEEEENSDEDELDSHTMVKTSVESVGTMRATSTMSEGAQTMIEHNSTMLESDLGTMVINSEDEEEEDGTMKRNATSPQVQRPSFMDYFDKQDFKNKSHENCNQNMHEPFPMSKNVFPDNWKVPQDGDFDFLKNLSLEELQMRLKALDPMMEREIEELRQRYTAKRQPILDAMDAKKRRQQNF
The assay can be described thus: Inhibition of human recombinant MST2 at 15 nM in presence of ATP by radiometric assay relative to control.

Assay [2] has as its target Leucine-rich repeat serine/threonine-protein kinase 2 (Homo sapiens) (UniProt Q5S007). The assay can be described thus: Inhibition of human recombinant LRRK2 at 15 nM in presence of ATP by radiometric assay relative to control.
The target in assay [3] is Tyrosine-protein kinase ABL2 (Homo sapiens) (UniProt P42684). The assay can be described thus: Inhibition of human recombinant ABL2 at 15 nM related to control ULK1.
Tyrosine-protein kinase ABL2 (Homo sapiens), sequence (P42684 whole entry): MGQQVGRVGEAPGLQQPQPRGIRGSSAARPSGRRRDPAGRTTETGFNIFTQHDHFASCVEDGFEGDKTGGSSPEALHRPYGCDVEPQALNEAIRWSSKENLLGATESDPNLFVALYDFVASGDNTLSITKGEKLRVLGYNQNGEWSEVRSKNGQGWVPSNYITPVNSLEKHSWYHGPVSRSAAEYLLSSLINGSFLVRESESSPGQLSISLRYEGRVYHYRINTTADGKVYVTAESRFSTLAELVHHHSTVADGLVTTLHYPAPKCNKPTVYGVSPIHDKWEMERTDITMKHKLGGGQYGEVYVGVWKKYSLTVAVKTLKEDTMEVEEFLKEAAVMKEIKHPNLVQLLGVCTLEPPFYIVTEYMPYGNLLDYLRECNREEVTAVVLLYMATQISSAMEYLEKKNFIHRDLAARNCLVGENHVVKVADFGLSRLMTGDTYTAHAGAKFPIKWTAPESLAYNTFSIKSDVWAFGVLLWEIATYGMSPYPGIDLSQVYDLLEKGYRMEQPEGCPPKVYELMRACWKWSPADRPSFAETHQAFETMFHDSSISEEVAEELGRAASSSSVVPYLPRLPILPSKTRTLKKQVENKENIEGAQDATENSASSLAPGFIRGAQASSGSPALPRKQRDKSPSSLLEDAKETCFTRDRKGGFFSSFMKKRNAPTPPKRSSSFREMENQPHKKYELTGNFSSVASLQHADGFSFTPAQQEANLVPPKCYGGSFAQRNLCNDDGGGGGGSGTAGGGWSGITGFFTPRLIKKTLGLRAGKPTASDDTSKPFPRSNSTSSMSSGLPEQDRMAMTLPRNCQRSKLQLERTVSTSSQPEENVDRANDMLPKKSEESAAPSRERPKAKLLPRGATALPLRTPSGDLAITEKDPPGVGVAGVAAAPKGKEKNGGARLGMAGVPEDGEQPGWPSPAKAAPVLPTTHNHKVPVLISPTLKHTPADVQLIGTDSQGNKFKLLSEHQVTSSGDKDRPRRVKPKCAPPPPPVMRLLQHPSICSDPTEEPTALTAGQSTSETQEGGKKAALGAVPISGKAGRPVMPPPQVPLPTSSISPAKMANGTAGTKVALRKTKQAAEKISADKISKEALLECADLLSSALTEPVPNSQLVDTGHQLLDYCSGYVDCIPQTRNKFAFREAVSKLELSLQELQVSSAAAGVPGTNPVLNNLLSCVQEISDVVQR
The target in assay [4] is Serine/threonine-protein kinase MAK (Homo sapiens) (UniProt P20794). The assay can be described thus: Inhibition of human recombinant MAK at 15 nM in presence of ATP by radiometric assay relative to control.
Serine/threonine-protein kinase MAK (Homo sapiens), sequence (P20794 whole entry, looked up): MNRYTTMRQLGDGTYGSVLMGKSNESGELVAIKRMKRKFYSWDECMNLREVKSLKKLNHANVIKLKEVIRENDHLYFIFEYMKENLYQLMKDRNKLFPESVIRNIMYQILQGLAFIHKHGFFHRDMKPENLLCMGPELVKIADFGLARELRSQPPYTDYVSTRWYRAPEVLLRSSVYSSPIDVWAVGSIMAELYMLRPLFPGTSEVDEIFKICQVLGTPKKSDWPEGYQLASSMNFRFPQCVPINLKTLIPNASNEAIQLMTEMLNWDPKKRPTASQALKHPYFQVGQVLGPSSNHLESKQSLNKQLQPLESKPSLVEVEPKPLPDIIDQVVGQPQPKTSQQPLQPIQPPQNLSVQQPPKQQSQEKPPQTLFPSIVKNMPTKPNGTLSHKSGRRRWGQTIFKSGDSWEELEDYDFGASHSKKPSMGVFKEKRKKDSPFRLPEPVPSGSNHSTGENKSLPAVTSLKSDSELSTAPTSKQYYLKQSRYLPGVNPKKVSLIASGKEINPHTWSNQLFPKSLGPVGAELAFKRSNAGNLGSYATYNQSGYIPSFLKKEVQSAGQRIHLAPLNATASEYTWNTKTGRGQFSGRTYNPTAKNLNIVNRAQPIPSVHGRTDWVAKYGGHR
Assay [5] addresses [Pyruvate dehydrogenase (acetyl-transferring)] kinase isozyme 4, mitochondrial (Homo sapiens) (UniProt Q16654). The assay can be described thus: Inhibition of human recombinant PDHK4 at 40 nM related to control ULK1.
For assay [6], the target named is Cyclin-dependent kinase 4 (Homo sapiens) (UniProt P11802). The assay is described as follows: Inhibition of human recombinant CDK4 at 500 nM related to control ULK1.
Cyclin-dependent kinase 4 (Homo sapiens), sequence (P11802 whole entry): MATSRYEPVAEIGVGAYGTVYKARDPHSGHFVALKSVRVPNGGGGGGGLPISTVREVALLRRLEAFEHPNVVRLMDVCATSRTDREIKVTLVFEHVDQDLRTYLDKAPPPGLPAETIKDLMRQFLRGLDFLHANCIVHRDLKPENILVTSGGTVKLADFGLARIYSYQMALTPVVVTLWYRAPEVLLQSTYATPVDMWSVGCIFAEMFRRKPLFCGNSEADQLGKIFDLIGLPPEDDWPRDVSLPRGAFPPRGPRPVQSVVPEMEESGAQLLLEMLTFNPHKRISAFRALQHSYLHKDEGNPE
Assay [7] concerns the target TRAF2 and NCK-interacting protein kinase (Homo sapiens) (UniProt Q9UKE5). The assay is described as follows: Inhibition of human recombinant TNIK at 500 nM in presence of ATP by radiometric assay relative to control.
Assay [8] has as its target Death-associated protein kinase 2 (Homo sapiens) (UniProt Q9UIK4). The assay is described as follows: Inhibition of human recombinant DAPK2 at 500 nM in presence of ATP by radiometric assay relative to control.
Assay [9] deals with T2, Serine/threonine-protein kinase BRSK2 (Homo sapiens) (UniProt Q8IWQ3).
T2 sequence (whole entry): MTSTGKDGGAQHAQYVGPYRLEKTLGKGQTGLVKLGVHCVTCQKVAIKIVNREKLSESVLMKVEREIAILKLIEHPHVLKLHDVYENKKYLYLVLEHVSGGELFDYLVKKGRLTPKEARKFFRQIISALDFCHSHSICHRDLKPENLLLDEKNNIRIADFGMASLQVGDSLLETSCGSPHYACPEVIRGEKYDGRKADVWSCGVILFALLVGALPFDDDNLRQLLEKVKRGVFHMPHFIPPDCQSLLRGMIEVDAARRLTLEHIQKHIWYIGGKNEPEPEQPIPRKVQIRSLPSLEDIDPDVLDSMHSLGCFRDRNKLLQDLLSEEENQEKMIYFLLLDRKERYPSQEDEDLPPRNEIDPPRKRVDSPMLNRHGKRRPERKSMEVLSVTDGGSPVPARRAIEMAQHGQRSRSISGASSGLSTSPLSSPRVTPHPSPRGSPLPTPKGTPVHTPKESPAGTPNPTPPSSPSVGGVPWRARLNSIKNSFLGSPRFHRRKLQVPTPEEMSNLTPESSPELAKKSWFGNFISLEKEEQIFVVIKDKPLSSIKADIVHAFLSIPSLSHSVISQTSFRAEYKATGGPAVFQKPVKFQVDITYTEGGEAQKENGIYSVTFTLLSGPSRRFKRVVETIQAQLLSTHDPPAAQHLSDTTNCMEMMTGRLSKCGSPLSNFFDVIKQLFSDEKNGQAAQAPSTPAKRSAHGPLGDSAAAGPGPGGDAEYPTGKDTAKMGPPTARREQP
The assay is described as follows: Inhibition of human recombinant BRSK2 at 500 nM in presence of ATP by radiometric assay relative to control. An outline of the steps:
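Recombinant human kinase panel (327 kinases) run as radiometric activity assays, each kinase in duplicate at one compound concentration. Activity remaining expressed relative to vehicle control; percent inhibition taken as 100% minus % activity remaining.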

Assay [10] has as its target T3, Ephrin type-B receptor 2 (Homo sapiens) (UniProt P29323).
T3 sequence (whole entry): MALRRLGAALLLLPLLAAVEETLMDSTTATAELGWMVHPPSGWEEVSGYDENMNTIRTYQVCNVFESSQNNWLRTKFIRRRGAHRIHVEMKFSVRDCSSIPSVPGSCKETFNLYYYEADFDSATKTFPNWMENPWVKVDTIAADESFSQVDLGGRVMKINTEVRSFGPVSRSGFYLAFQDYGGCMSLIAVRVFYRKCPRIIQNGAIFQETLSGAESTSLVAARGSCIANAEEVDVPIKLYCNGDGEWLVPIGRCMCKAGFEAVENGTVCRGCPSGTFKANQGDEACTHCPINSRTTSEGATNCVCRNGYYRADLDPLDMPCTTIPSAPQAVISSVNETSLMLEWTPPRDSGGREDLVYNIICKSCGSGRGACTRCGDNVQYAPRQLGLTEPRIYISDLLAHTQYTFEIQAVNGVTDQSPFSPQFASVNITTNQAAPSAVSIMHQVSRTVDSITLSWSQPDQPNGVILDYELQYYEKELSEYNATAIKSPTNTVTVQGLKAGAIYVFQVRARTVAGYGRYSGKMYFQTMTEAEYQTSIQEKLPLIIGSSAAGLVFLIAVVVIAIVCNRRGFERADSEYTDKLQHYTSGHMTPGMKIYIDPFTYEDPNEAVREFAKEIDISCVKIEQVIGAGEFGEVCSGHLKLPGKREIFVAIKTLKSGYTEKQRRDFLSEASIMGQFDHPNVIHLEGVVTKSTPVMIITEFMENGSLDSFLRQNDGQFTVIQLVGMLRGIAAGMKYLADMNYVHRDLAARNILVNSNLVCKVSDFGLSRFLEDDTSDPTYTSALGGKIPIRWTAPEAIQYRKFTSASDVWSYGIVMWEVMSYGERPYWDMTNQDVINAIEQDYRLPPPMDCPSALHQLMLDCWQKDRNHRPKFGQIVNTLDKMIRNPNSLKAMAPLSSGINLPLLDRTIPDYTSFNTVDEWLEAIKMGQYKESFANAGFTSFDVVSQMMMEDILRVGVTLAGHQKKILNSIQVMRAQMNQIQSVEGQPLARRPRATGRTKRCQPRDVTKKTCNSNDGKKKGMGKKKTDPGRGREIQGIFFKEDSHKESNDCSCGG
The assay is described as follows: Inhibition of human recombinant EphB2 at 500 nM in presence of ATP by radiometric assay relative to control.

Leucine-rich repeat serine/threonine-protein kinase 2 (Homo sapiens), sequence (Q5S007 whole entry): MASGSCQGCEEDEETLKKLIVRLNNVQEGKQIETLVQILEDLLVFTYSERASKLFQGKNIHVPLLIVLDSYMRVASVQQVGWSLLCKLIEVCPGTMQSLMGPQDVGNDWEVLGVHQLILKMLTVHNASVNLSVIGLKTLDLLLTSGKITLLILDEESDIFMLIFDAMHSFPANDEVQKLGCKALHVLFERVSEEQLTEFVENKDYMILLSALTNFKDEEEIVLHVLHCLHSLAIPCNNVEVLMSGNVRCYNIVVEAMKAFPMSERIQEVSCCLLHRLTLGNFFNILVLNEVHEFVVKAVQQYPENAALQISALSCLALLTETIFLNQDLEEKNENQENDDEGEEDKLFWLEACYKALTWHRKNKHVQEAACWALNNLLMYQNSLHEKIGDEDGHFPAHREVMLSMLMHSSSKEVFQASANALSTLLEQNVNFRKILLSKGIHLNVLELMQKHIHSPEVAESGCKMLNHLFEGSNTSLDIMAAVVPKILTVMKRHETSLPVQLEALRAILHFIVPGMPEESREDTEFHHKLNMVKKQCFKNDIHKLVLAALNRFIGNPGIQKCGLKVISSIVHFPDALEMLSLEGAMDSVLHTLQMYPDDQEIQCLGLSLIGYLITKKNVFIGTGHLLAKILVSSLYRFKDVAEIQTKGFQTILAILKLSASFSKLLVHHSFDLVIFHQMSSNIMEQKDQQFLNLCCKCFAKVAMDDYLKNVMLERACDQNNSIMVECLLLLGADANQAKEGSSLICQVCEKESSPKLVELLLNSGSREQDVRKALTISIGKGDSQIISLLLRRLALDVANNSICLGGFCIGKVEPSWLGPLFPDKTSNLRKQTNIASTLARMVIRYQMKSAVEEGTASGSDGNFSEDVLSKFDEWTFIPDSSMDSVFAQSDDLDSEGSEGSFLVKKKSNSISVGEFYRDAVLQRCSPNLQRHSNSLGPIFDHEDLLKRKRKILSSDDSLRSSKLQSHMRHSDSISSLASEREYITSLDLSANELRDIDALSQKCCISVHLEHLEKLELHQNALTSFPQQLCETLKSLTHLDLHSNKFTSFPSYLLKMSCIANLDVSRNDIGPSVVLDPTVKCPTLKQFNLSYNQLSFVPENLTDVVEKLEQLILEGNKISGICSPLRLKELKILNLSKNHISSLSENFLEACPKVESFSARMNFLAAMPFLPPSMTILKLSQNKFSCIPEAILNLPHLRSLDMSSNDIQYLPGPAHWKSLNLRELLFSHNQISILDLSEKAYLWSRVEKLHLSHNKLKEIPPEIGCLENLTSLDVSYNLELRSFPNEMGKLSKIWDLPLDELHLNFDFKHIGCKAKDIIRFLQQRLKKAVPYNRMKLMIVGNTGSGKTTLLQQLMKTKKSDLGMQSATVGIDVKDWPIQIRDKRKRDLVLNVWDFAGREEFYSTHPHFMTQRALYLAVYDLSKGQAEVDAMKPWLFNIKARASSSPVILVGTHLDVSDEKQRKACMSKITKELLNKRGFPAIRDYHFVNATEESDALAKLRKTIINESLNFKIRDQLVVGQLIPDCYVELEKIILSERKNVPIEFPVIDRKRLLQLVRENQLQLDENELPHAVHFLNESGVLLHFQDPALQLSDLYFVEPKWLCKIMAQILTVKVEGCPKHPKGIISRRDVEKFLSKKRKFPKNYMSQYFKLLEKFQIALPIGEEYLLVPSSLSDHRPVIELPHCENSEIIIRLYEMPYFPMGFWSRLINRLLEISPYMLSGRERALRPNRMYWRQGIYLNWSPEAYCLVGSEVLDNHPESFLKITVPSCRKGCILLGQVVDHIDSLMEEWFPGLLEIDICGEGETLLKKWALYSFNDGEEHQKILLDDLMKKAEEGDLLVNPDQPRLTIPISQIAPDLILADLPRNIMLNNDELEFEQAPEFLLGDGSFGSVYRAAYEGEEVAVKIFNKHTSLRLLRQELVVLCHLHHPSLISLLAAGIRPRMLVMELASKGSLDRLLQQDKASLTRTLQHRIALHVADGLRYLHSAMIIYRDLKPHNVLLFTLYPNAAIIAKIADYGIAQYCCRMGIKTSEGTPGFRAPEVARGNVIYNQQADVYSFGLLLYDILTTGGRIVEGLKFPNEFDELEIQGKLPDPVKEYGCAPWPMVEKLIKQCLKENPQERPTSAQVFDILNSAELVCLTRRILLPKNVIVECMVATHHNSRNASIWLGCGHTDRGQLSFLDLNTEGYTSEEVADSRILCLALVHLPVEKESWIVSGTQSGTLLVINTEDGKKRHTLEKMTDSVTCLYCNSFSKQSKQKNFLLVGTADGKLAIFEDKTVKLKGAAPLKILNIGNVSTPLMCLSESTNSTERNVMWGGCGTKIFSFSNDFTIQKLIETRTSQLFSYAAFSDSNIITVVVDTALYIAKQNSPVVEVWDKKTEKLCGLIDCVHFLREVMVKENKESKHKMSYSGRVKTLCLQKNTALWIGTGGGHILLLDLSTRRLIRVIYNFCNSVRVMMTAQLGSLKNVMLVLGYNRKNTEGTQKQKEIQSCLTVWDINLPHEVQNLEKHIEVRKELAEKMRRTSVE
Death-associated protein kinase 2 (Homo sapiens), sequence (Q9UIK4 whole entry, looked up): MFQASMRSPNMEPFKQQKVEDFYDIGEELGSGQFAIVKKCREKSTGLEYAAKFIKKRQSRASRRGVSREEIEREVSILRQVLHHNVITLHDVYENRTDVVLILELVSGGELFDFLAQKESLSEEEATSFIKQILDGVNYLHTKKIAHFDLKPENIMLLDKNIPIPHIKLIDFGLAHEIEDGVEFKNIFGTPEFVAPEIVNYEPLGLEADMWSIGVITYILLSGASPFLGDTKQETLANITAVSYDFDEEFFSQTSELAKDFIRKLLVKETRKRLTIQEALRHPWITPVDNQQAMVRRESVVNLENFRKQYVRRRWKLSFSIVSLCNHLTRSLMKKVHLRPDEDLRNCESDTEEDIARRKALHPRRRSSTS

As to `CC(C)[C@H](NC(=O)c1cc(-c2cnn3cc(-c4ccc(OCCN5CCCCC5)cc4)cnc23)cs1)C(F)(F)F`, the inhibition in assay [1] stood at 3%; in [2] it was 3%; in assay [4], 5%. Besides, the fold change (FC) in [3] is 0.48.

For the molecule `O=C(N[C@@H](C1CC1)C(F)(F)F)c1cc(-c2cnn3cc(-c4ccc(F)cc4)cnc23)cs1`, the fold change (FC) in [5] was determined as 0.

Take `CNC(=O)c1ccccc1Oc1nc(Nc2cc(OC)c(OC)c(OC)c2)ncc1Br`: in [6], the fold change (FC) is 0. Besides, the inhibition in assay [7] stood at 4%; in [8], 0%; in assay [9] it was 3%; in [10] it was 15%.
